Source: PubChem BioAssay (Johns Hopkins Ion Channel Center)
TRPC4 agonist: TRPC4 (mouse) channel activation | Q9QUQ5 | HEK293 TRPC4beta/mu-opioid, Fluo4 calcium fluorescence; active compounds read high | B-score at 10 µM | hit rate 0.49% among 310,000 | AID 2237;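 active = B-score above 5 SD of library B-scores, and initial fluorescence ratio not above library mean plus 5 SD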;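 note: positive B-score marks a calcium rise read as TRPC4 activation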
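Assay system: HEK293 stable line with TRPC4beta plus mu-opioid receptor; schedule: 45 min room-temperature Fluo4 loading, 110 s read; technique: kinetic Fluo4 calcium fluorescence; evaluation: integrated baseline-normalised fluorescence ratio, converted to per-well B score; controls: buffer (low) and maximal DAMGO (high)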
TRPC6 act: mouse TRPC6 channel activation | B-score at 10 µM | HEK293-TRPC6 membrane potential dye fluorescence; active compounds read high | hit rate 0.13% among 310,000 | Q61143;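 active = B-score of the integrated fluorescence ratio above library mean plus 3 SD, and starting fluorescence ratio within library mean plus 5 SD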;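 note: higher score means more depolarization so channel activation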
TRPC4 potent: TRPC4 (mouse) allosteric potentiation; Q9QUQ5; HEK293 TRPC4beta/mu-opioid, DAMGO EC20, Fluo-4 Ca2+ flux; active compounds read high; B-score at 10 µM; hit rate 0.42% among 310,000;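 active = B-score of calcium response area above 5 SD of library B-scores, with initial fluorescence ratio within 5 SD of library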;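 note: B-score of integrated fluorescence ratio over time as area under calcium response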
TRPC6 inh: blocks the mouse TRPC6 cation channel; Q61143; HEK293-TRPC6, membrane potential dye, ACh-evoked depolarization; active compounds read low; B-score at 10 µM; hit rate 1.1% among 310,000; AID 2553;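 active = B-score under library mean minus 3 SD, initial fluorescence not abnormally high, positive integrated signal ratio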;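 note: B-score derived from integrated fluorescence ratio over the kinetic read; more negative B-score means stronger inhibition of depolarization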
TRPC4 block: inhibitors of mouse TRPC4 channel; HEK293 TRPC4beta/mu-opioid, DAMGO-evoked Fluo4 calcium flux; active compounds read low; B-score at 10 µM; hit rate 0.39% among 300,000;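 active = B-score over 3 SD under the library average, no early fluorescence shift, positive overall ratio signal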
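Assay system: HEK293 cells with stable TRPC4beta plus mu-opioid receptor expression. Dosing: single dose. Measured by: Fluo4 Ca2+ flux fluorescence. Also added: DAMGO in two steps, submaximal then maximal. Read-out: B score from integrated Fluo4 fluorescence ratio.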
An asterisk follows results filed as active; i = inactive. Most compounds without a hit are left out; they make up all but 2.3% or so of the library.

SMILES	TRPC4 agonist	TRPC6 act	TRPC4 potent	TRPC6 inh	TRPC4 block
O=C(OCC(=O)N1CCOCC1)c1cccc(S(=O)(=O)N2CCCc3ccccc32)c1	i	i	15*	i	i
O=C(O)CN1C(c2ccccc2O)Nc2ccc(Br)cc2C1c1ccccc1 (stereo not drawn)	i	i	i	i	-5*
Cc1nn(-c2ccccc2)c(Cl)c1C(=O)Nc1nnc(C2CCCC2)s1	i	i	i	i	i
CSc1ccc(CN(C)C(=O)c2cccc(S(=O)(=O)N3CCN(Cc4ccccc4)CC3)c2)cc1	i	i	i	i	i
O=C1c2cccnc2C(=O)N1Cc1ccc(F)cc1S(=O)(=O)NCc1ccco1	i	i	i	i	i
CNc1cc(C)nc(N2CCOCC2)n1	i	i	i	i	i
Cc1cc(C)nc(Nc2nc(=O)c3ccccc3s2)n1	i	i	55*	i	i
NC(=O)C(c1cccc(Cl)c1)c1ncc(C(F)(F)F)cc1Cl (stereo not drawn)	i	i	15*	i	i
Cc1cc(C)n(CCC(=O)Nc2ccc3c(c2)OCCO3)n1	i	i	i	i	i
Cc1ccc(CN2CCN(Cc3cccc4nccnc34)CC2CCO)cc1 (stereo not drawn)	i	i	i	i	i
CN(C)C(CNC(=O)c1cnc(Cl)c(Cl)c1)c1ccccc1 (stereo not drawn)	223*	i	i	i	i
Clc1ccc(-c2c[n+](Cc3ccc(Br)cc3)c3n2CCCCC3)cc1	i	i	i	i	i
Cc1c(NC(=O)CSc2ccc(Cl)cc2)cccc1-c1nc2cc(Cl)ccc2o1	i	i	i	i	i
COc1ccc(C(=O)NNC(=S)NC(=O)c2cccs2)cc1	85*	i	i	i	i
CCCN(CCC)CCCNC(=S)Nc1ccc2nc3n(c(=O)c2c1)CCCCC3	i	i	14*	i	i
CCn1c2ccccc2c2cc(CNCCCN3CCOCC3)ccc21	i	i	i	-6.3*	i
OCCC1CN(Cc2ccccc2-c2ccco2)CCN1Cc1ccccc1 (stereo not drawn)	113*	i	i	i	i
Cc1ccsc1/C=C(\C#N)C(=O)Nc1c(C)n(C)n(-c2ccccc2)c1=O	i	i	11*	i	i
O=C(OCc1cc2ccccc2[nH]c1=O)c1cccc([N+](=O)[O-])c1	i	i	i	i	i
NC(=Nc1ccccc1)Nc1ccccc1	134*	i	i	i	i
CCCc1nc(NCc2ccccc2)c(C#N)c2c1CCCC2	i	i	i	i	i
O=C1NCC(=O)N2CCC[C@@H]12	i	i	i	i	i
Cc1cccn2c(=O)c3cc(C#N)c(=NC(=O)c4ccccc4)n(Cc4ccco4)c3nc12	i	i	i	i	i
CCOc1cccc2sc(N(CCCN(C)C)C(=O)c3ccc(S(=O)(=O)N4CCCCCC4)cc3)nc12	i	i	i	i	i
CCCCN=C(Nc1ccc(Cl)cc1)c1cccnc1	i	i	i	i	-6*
SMILES	TRPC4 agonist	TRPC6 act	TRPC4 potent	TRPC6 inh	TRPC4 block
COc1ccc(C(=O)C2CCCN(Cc3cn[nH]c3-c3ccc(F)cc3)C2)cc1OC (stereo not drawn)	44*	i	i	i	i
O=[N+]([O-])c1ccccc1OCCCN1CCc2ccccc2C1	i	i	i	i	i
CCCS(=O)(=O)c1c(S(=O)(=O)CCC)c2ccc(C(N)=O)cn2c1C(=O)c1ccc(OC)cc1	i	i	20*	i	i
O=C(O)C1C2C=CC(C2)C1C(=O)Nc1ccc2c(c1)OCCO2 (stereo not drawn)	i	i	i	i	i
NC(=O)c1cc(N=Nc2c(N)[nH]n(-c3c(Cl)cc(Cl)cc3Cl)c2=O)ccc1Cl	i	i	i	i	i
CN(Cc1ccccc1)C(=O)c1oc(=O)c2ccccc2c1-c1ccccc1	i	i	16*	i	i
